Measurements published in ChEMBL document CHEMBL4350958, “Rational Design of Short Peptide Variants by Using Kunitzin-RE, an Amphibian-Derived Bioactivity Peptide, for Acquired Potent Broad-Spectrum Antimicrobial and Improved Therapeutic Potential of Commensalism Coinfection of Pathogens” (J Med Chem, 2019).
Active and inactive are the calls of the source. No cut-off for these calls is given here. Where a SMILES comes first, the peptide text is derived from it.

What was measured:
[1] = test system: Salmonella enterica subsp. enterica serovar Pullorum; assay: Antibacterial activity against Salmonella pullorum ATCC 7913 measured after 24 hrs; assay type: functional
In short: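 Broth microdilution adapted from NCCLS. Mid-log bacteria were diluted in MHB to a final (0.5–1) × 10^5 CFU mL−1. Peptides were serially diluted in 0.2% BSA and mixed with an equal volume of cells. After 24 h at 37 °C, MIC was read at A492 as the lowest concentration inhibiting 95% of growth. At least three independent experiments, each with three technical replicates.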

[2] = test system: Salmonella enterica subsp. enterica serovar Pullorum; assay: Bactericidal activity against Salmonella pullorum ATCC 7913 incubated for 24 hrs followed by replating on agar plate and measured after overnight incubation; assay type: functional
In short: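 Mid-log bacteria diluted in MHB to (0.5–1) × 10^5 CFU/mL and mixed 1:1 with peptide serially diluted in 0.2% BSA. After 24 h at 37 °C, 50 μL of each mixture was plated on agar and incubated overnight. MBC taken as the lowest concentration killing >99.9% of cells. At least three independent experiments, each with three technical replicates.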

Pseudomonas aeruginosa [3] = assay: Antibacterial activity against Pseudomonas aeruginosa ATCC 27853 at sub-MBC measured after 17 serial passages; assay type: functional, organism-based
In short: (§1)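 P. aeruginosa ATCC 27853 passaged every 24 h by 100-fold dilution in MHB containing sub-MBC drug, for 30 passages. MBC was tested on the cells from each passage. Control cells were passaged in drug-free MHB. Run independently in triplicate with three biological replicates.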

Pseudomonas aeruginosa [4] = assay: Antibacterial activity against Pseudomonas aeruginosa ATCC 27853 assessed as ratio of MBC after and before 30 serial passages at sub-MBC; assay type: functional; in short: as §1
[5] = Hemolytic activity in human RBC at 128 uM measured after 1 hr relative to control; assay type: ADME, cell-based, Erythrocyte; details: human red blood cells (erythrocytes), read-out: Activity
In short: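 Fresh human erythrocytes at ~1% (v/v) in PBS pH 7.4, mixed with equal volume of peptide (1-128 µM) for 1 h at 37 °C. After centrifugation, hemoglobin in the supernatant read at 576 nm. Untreated cells set 0% and 0.1% Triton X-100 set 100% hemolysis. At least three independent experiments, each in triplicate.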

Staphylococcus aureus [6] = assay: Bactericidal activity against Staphylococcus aureus ATCC 29213 assessed as reduction in bacterial growth at MBC by time-kill assay; assay type: functional, organism-based
In short: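 Time-kill assay. E. coli ATCC 25922, S. aureus ATCC 29213 or C. albicans cgmcc 2.2086 at a final 0.5-1×10^5 CFU mL-1 treated at 1×MBC/MFC. Aliquots collected at different times to calculate survival, with an untreated control. Mean of three independent experiments, each with three technical replicates.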

Lipid bilayer [7] = assay: Induction of membrane disruption in PC/CL large unilamellar vesicles assessed as calcein-entrapped liposome leakage at 1 uM after 15 mins by spectrofluorophotometric assay relative to control; details: artificial membrane, 0.25 h
Lipopolysaccharide (LPS) = assay: Displacement of BODIPY-TR-cadaverine from Escherichia coli O111:B4 LPS at 1 to 64 uM after 1 hr by spectrofluorophotometric method relative to control
In short: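 LPS from E. coli O111:B4 (50 μg/mL) preincubated 4 h with BODIPY-TR-cadaverine (5 μg/mL) in 50 mM Tris, pH 7.4. Mixed with equal volume of peptide (1-64 µM) and incubated 1 h at 37 °C, then fluorescence read. %ΔF = (Fobs−F0)/(F100−F0)×100, with 10 μg mL-1 polymyxin B defining F100. Three technical replicates per experiment.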

Escherichia coli [8] = assay: Induction of cytoplasmic membrane […] in Escherichia coli ATCC 25922 assessed as increase in ONPG release at 1 to 64 uM measured at 6 mins interval for 120 mins by spectroscopically; assay type: organism-based
In short: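 E. coli 25922 grown to mid-log in MHB with 2% lactose, then diluted to OD600 0.05 in 5 mM HEPES pH 7.4 with 20 mM glucose and 1.5 mM ONPG. Mixed with equal volume of peptide (1 to 64 μM) at 37 °C. OD420 read every 6 min for 0–120 min. Triplicate, three biological replicates.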

Lipid bilayer [9] = assay: Induction of membrane disruption in PG/CL/PE large unilamellar vesicles assessed as calcein-entrapped liposome leakage at 64 uM after 15 mins by spectrofluorophotometric assay relative to control
In short: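 Calcein (70 mM)-loaded LUVs of PG/CL/PE (2:1:7 w/w/w, E. coli membrane mimic), made by freeze-thaw and 100-nm extrusion, free dye removed on Sephadex G-50. LUVs (100 μM) exposed to peptide (1–64 μM) for 15 min. Leakage read at ex 490/em 520 nm: liposomes alone are background, Triton X-100 is 100%. Independent triplicates.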

Escherichia coli [10] = assay: Induction of outer membrane permeabilization in Escherichia coli ATCC 25922 at 64 uM by NPN-dye based assay relative to control
In short: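 Mid-log E. coli ATCC 25922 (OD600 0.2) incubated 30 min with NPN (10 μM) in 5 mM HEPES pH 7.4 with 5 mM glucose, then mixed 1:1 with peptide (1–64 μM). Fluorescence (ex 350/em 420 nm) recorded until it plateaued. Percent NPN uptake calculated relative to no peptide and to 10 μg/mL polymyxin B. Three independent experiments, triplicates.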

Staphylococcus aureus [11] = assay: Antibacterial activity against Staphylococcus aureus ATCC 29213 assessed as ratio of MIC95 in presence of NaCl to in absence of NaCl; assay type: functional
Escherichia coli [12] = assay: Antibacterial activity against Escherichia coli ATCC 25922 assessed as ratio of MIC95 in presence of NaCl to in absence of NaCl; assay type: functional
Pseudomonas aeruginosa [13] = assay: Antibacterial activity against melittin-resistant Pseudomonas aeruginosa ATCC 27853 measured after 24 hrs; assay type: functional, organism-based
Candida albicans = assay: Antifungal activity against Candida albicans cgmcc2.2086 infected in C57BL/6 mouse model of keratitis assessed as appearance of transparent corneas at 1 to 5 mg/ml administered as topical eye drop every 5 mins for first 4 hrs and every 30 mins for next 7 hrs measured post-last dose; assay type: functional, organism-based
Escherichia coli [14] = assay: Induction of morphological changes in Escherichia coli ATCC 25922 assessed as membrane blebbing at MBD measured after 1 hr by scanning electron microscopic analysis; assay type: functional, organism-based
Escherichia coli [15] = assay: Induction of morphological changes in Escherichia coli ATCC 25922 assessed as separation between outer membrane and cytoplasmic membrane at MBD measured after 1 hr by transmission electron microscopic analysis; assay type: functional, organism-based
Escherichia coli [16] = assay: Induction of morphological changes in Escherichia coli ATCC 25922 assessed as appearance of visible sparse cytoplasmic distribution at MBD measured after 1 hr by transmission electron microscopic analysis; assay type: functional, organism-based
Escherichia coli [17] = assay: Induction of outer membrane permeabilization in Escherichia coli ATCC 25922 at sub-MIC by NPN-dye based assay relative to control
In short: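 Mid-log E. coli ATCC 25922 (OD600 0.2) preloaded 30 min with 10 μM NPN in 5 mM HEPES, pH 7.4, 5 mM glucose; cells mixed with equal volume of peptide solutions (1 to 64 μM). Fluorescence (ex 350, em 420 nm) read until plateau, background-subtracted, expressed as % NPN uptake relative to 10 μg/mL polymyxin B (100%). Three independent experiments, triplicate each.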

## POLYMYXIN B
[1]
  MIC95: 1 µM
[2]
  MBC>99.9: 1 µM

## GENTAMICIN
[1]
  MIC95: 1 µM
[2]
  MBC>99.9: 2 µM
Pseudomonas aeruginosa [3]
  Activity: inactive
Pseudomonas aeruginosa [4]
  Ratio: 32

## CC[C@H](C)[C@H](NC(=O)CN)C(=O)NCC(=O)N[C@@H](C)C(=O)N[C@H](C(=O)N[C@@H](CC(C)C)C(=O)N[C@@H](CCCCN)C(=O)N[C@H](C(=O)N[C@@H](CC(C)C)C(=O)N[C@H](C(=O)N[C@H](C(=O)NCC(=O)N[C@@H](CC(C)C)C(=O)N1CCC[C@H]1C(=O)N[C@@H](C)C(=O)N[C@@H](CC(C)C)C(=O)N[C@H](C(=O)N[C@@H](CO)C(=O)N[C@@H](Cc1c[nH]c2ccccc12)C(=O)N[C@H](C(=O)N[C@@H](CCCCN)C(=O)N[C@@H](CCCNC(=N)N)C(=O)N[C@@H](CCCCN)C(=O)N[C@@H](CCCNC(=N)N)C(=O)N[C@@H](CCC(N)=O)C(=O)N[C@@H](CCC(N)=O)C(N)=O)[C@@H](C)CC)[C@@H](C)CC)[C@@H](C)O)[C@@H](C)O)C(C)C)C(C)C [MELITTIN]
[5]
  hemolysis at 1 h, 128 µM: 84 to 94%
Staphylococcus aureus [6]
  Activity: Active
Pseudomonas aeruginosa [3]
  Activity: inactive
Pseudomonas aeruginosa [4]
  Ratio: 128
Lipid bilayer [7]
  Activity: > 85%
Lipopolysaccharide (LPS)
  Activity: 96%
Escherichia coli [8]
  Activity: Active

## CC[C@H](C)[C@H](NC(=O)[C@H](CCCCN)NC(=O)[C@H](C)NC(=O)[C@H](C)N)C(=O)N[C@H](C(=O)N[C@@H](CC(C)C)C(=O)N[C@@H](CC(N)=O)C(=O)N1CCC[C@H]1C(=O)N[C@@H](CCCCN)C(=O)N[C@@H](Cc1ccccc1)C(=O)N[C@@H](CCCNC(=N)N)C(=O)N[C@@H](CS)C(=O)N[C@@H](CCCCN)C(=O)N[C@@H](C)C(=O)N[C@@H](C)C(=O)N[C@@H](Cc1ccccc1)C(=O)N[C@@H](CS)C(N)=O)[C@@H](C)CC (H-AAKIILNPKFRCKAAFC-NH2)
[5]
  hemolysis at 1 h, 128 µM: 20%
Lipid bilayer [9]
  Activity: < 5%
Lipopolysaccharide (LPS)
  Activity: 72%
Escherichia coli [10]
  Activity: 35%
Escherichia coli [8]
  Activity: Active

## H-AARRILRWIFR-NH2
Staphylococcus aureus [11]
  Ratio: 16
Escherichia coli [12]
  Ratio: 16

## H-AARIILRWRFR-NH2
Pseudomonas aeruginosa [13]
  Activity: Active
Staphylococcus aureus [11]
  Ratio: 4
Candida albicans
  Activity: Active
Lipid bilayer [9]
  Activity: 65%
Escherichia coli [10]
  Activity: 110%
Escherichia coli [14]
  Activity: Active
Escherichia coli [15]
  Activity: Active
Escherichia coli [16]
  Activity: Active
Escherichia coli [17]
  Activity: 15%
